Measured values as given in publication PMC7807167 (Methods (San Diego, Calif.), 2021).
Where two headings read alike, the source gives them in different places.

Columns and labels:
[1] = tested on: SARS-CoV-2; format: cell-based; details: for anti-SARS-CoV-2 activity at 25 µM: Fig 6, Fig 7; for inhibitory activity against SARS-CoV-2: concentration range tested
[2] = molecular target: T1, 3CLpro (Severe acute respiratory syndrome coronavirus 2, UniProt P0DTD1); experiment: Preliminary compound screening for 3CLpro inhibitors; format: biochemical, SARS-CoV-2; details: four concentrations, 1–50 µM, 3CLpro 0.4 µM, TVLQ-AMC 40 µM
Summary of the method: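 Duplicate wells, 25 °C. Test compound (1–50 µM) or DMSO (0 µM) preincubated about 5 min with 3CLpro (0.4 µM) in Tris-HCl pH 7.3, 1 mM EDTA. Started with TVLQ-AMC (40 µM), shaken 5 s, emission 440 nm (excitation 364 nm) read 1 min–3 h. Controls: 6–8 DMSO wells, 2 no-enzyme wells. Two replicate screens; emission normalized to 0 µM at 3 h.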

[3] = tested on: ATCC Vero E6 cells; details: for Cytotoxicity: Vero E6, tested range up to 50 μM
[4] = tested on: SARS-CoV-2/MT020880; format: cell-based; details: for IC50_Viral Entry blocking assay: ‘Very wide’ = some activity at high concentrations too staggering to plot
[5] = tested on: SARS-CoV-2/MT020880; format: cell-based; details: for IC-50_Viral Spread assay: ‘Very wide’ = some activity at high concentrations too staggering to plot
[6] = molecular target: T1, 3CLpro; experiment: 3CLpro enzyme inhibition assay; format: biochemical, SARS-CoV-2
Summary of the method: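 Inhibitor (0–1000 µM) preincubated about 5 min with 3CLpro (0.4 µM) in Tris-HCl pH 7.3, 1 mM EDTA, triplicate, 25 °C. Started with TVLQ-AMC (40 µM) at fixed concentration, shaken 5 s. Fluorescence (excitation 364 nm) read continuously over time.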

With O=C(CCCN1CCC(O)(c2ccc(Cl)cc2)CC1)c1ccc(F)cc1 [Haloperidol] the “anti-SARS-CoV-2 activity at 25 µM” value [1] was 9.8%, the “activity in 3CLpro screening (rate of substrate cleavage)” value [2] was “very mild activity” and the Cytotoxicity [3] was “Non-toxic within tested conc. range”.
OC[C@H]1O[C@@H](O[C@@H]2[C@@H](CO)OC(O)(CO)[C@H]2O)[C@H](O)[C@@H](O)[C@H]1O (mixture of isomers) [Lactulose] was tested, and the “IC50_Viral Entry blocking assay” value [4] was “nil”, the “IC-50_Viral Spread assay” value [5] was “nil” and the “inhibitory activity against SARS-CoV-2” value [1] was “no observed inhibitory activity”. The Cytotoxicity [3] was “Nontoxic within tested conc. range”.
In the case of [H]/N=C(/N)SCCCn1cc(C2=C(c3cn(C)c4ccccc34)C(=O)NC2=O)c2ccccc21 [Bisindolylmaleimide IX], the “activity in 3CLpro screening (rate of substrate cleavage)” value [2] is reported as “significant activity”, the IC50 [6] is reported as 114 ± 5.2 µM and the Cytotoxicity [3] is reported as “Nontoxic within tested conc. range”.
In the case of COCC(=O)Nc1c(I)c(C(=O)NCC(O)CO)c(I)c(C(=O)N(C)CC(O)CO)c1I (stereo not shown) [Iopromide], the “IC50_Viral Entry blocking assay” value [4] is reported as “nil”, the “IC-50_Viral Spread assay” value [5] is reported as “nil” and the “inhibitory activity against SARS-CoV-2” value [1] is reported as “no observed inhibitory activity”. For the same compound, the Cytotoxicity [3] was “Nontoxic within tested conc. range”.
In the case of NC[C@@H]1O[C@H](O[C@H]2[C@@H](O)[C@H](O[C@@H]3[C@@H](O)[C@H](N)C[C@H](N)[C@H]3O[C@H]3O[C@H](CO)[C@@H](O)[C@H](O)[C@H]3N)O[C@@H]2CO)[C@H](N)[C@@H](O)[C@@H]1O [Paromomycin], the “IC-50_Viral Spread assay” value [5] is reported as “(Very wide)”, the “anti-SARS-CoV-2 activity at 25 µM” value [1] is reported as 2.3% and the Cytotoxicity [3] is reported as “Nontoxic within tested conc. range”.
Ivermectin was tested, and the “Percent inhibition at 50 µM” value ([4]; viral entry assay, 50 µM) was 99%, the “Percent inhibition at 50 µM” value [5] was 46% and the “concentration with high cytotoxicity” value ([3]; ATCC E6 Vero cells, number of nuclei counted) was greater than 16.67 µM. For the same compound, the Cytotoxicity [3] was “Toxic above 50 µM”.
For NCC[C@H](O)C(=O)N[C@@H]1C[C@H](N)[C@@H](O[C@H]2O[C@H](CN)[C@@H](O)[C@H](O)[C@H]2O)[C@H](O)[C@H]1O[C@H]1O[C@H](CO)[C@@H](O)[C@H](N)[C@H]1O [Amikacin hydrate], the “IC50_Viral Entry blocking assay” value [4] was “(Very wide)”, the “IC-50_Viral Spread assay” value [5] was “(Very wide)” and the Cytotoxicity [3] was “Nontoxic within tested conc. range”.
C[C@@H]1O[C@@H](OC[C@H]2O[C@@H](Oc3c(-c4ccc(OCCO)c(OCCO)c4)oc4cc(OCCO)cc(O)c4c3=O)[C@H](O)[C@@H](O)[C@@H]2O)[C@H](O)[C@H](O)[C@H]1O [Troxerutin] was tested, and the “IC50_Viral Entry blocking assay” value [4] was “(Very wide)”, the “IC-50_Viral Spread assay” value [5] was “(Very wide)” and the “anti-SARS-CoV-2 activity at 25 µM” value [1] was 2.8%. For the same compound, the Cytotoxicity [3] was “Nontoxic within tested conc. range”.
